Measured values published in ChEMBL document CHEMBL3352769, “Discovery of glycine sulfonamides as dual inhibitors of sn-1-diacylglycerol lipase α and α/β-hydrolase domain 6” (J Med Chem, 2014).
Blank lines part the entries; values can stand above or below the compound they belong to. Calls of active or inactive are those of the source. No cut-off for these calls is given here.

Legend:
[1] = target: T1, Diacylglycerol lipase-alpha (Homo sapiens, UniProt Q9Y4D2); assay: Inhibition of human DAGLalpha expressed in HEK293T cell membranes; assay type: cell-based, HEK-293T
T1 sequence (Q9Y4D2 whole entry): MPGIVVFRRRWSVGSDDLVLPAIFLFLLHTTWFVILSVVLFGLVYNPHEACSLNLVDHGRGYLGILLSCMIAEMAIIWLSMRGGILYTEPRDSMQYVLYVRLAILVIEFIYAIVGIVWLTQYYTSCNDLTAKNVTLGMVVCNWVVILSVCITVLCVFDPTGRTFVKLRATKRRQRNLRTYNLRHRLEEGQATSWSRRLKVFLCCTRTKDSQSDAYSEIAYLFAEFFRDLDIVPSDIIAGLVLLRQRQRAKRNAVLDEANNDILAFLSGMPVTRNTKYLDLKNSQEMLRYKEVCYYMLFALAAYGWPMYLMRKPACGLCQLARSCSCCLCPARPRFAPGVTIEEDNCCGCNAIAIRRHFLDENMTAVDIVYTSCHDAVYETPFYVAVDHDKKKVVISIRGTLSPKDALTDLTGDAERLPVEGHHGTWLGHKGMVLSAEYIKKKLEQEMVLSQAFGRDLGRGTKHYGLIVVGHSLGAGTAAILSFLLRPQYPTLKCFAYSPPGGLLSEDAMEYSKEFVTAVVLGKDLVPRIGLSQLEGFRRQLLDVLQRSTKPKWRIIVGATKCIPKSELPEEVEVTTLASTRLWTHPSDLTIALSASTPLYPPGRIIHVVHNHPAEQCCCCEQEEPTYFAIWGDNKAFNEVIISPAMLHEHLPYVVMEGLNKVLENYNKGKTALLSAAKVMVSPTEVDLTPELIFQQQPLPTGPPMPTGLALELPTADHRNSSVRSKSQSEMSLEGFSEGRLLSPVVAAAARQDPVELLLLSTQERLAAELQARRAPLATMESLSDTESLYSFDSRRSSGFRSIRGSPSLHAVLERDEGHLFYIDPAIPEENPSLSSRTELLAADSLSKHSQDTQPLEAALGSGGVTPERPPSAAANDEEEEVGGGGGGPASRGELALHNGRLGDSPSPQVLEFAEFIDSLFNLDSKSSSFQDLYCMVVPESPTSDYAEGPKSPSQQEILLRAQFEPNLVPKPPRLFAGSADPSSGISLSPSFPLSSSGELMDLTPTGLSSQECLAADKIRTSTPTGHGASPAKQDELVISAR
Outline: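 Colorimetric biochemical assay using para-nitrophenylbutyrate as substrate with membranes from HEK293 cells overexpressing human DAGL-α.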

[2] = target: T2, Diacylglycerol lipase-alpha (Mus musculus) (UniProt Q6WQJ1); assay: (§1) Inhibition of MB064 labeling of DAGLalpha in mouse brain homogenates by activity based protein profiling assay; assay type: tissue-based
T2 sequence (whole entry): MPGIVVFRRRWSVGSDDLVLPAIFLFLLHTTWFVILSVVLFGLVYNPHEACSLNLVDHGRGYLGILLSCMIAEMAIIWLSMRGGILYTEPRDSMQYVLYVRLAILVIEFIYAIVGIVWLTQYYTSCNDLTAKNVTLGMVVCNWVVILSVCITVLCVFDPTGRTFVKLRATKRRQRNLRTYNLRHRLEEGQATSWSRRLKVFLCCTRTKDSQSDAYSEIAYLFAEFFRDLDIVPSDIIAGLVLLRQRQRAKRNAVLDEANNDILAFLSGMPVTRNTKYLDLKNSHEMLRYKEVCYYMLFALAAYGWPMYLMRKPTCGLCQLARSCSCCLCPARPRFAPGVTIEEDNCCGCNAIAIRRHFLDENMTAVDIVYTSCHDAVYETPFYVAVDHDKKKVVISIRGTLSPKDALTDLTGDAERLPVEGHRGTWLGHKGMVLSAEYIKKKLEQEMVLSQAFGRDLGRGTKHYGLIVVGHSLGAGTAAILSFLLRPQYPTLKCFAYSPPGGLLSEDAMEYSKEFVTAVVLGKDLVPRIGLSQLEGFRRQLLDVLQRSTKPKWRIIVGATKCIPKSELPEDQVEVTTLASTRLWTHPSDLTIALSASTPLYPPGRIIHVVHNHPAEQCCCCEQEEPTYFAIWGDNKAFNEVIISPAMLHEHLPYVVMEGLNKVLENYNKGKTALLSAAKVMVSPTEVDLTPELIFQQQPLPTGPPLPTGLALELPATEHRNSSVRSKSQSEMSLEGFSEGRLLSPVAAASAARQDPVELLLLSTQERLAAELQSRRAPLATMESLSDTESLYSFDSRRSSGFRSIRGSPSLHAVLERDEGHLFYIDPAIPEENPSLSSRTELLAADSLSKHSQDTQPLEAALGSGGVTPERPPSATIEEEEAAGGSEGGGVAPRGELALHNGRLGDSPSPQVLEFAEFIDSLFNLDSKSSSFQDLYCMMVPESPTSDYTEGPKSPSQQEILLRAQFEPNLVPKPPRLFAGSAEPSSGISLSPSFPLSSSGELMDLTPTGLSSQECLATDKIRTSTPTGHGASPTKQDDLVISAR
Outline: (§2)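 Endogenous DAGL-α in mouse brain membrane proteome: inhibitors at a range of concentrations, 30 min at rt, then probe 1 for 10 min at rt. Quenched in SDS sample buffer, resolved on 10% SDS-PAGE, fluorescence scanned. Remaining activity taken from integrated band intensity; IC50 from dose-response curve (SEM, n = 3).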

[3] = target: T3, Diacylglycerol lipase-alpha (Mus musculus, UniProt Q6WQJ1); assay: as §1; assay type: tissue-based; outline: as §2
T3 sequence (Q6WQJ1 whole entry): T2 sequence (whole entry)

[4] = organism: Mus musculus; assay: Inhibition of MAGL labeling in mouse brain homogenates at 20 uM by activity based protein profiling assay; assay type: tissue-based
Outline: (§3)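 Mouse brain membrane proteome (2.0 mg/mL) preincubated 30 min at rt with inhibitor or DMSO vehicle, then labeled 15 min at rt with ABP 1 (250 nM final) or TAMRA-FP (500 nM final). Gel-based read-out: lane band intensity corrected for total protein loading by Coomassie stain, vehicle set to 100%.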

[5] = target: T4, Monoacylglycerol lipase ABHD6 (Mus musculus) (UniProt Q8R2Y0); assay: Inhibition of TAMRA-FP labeling of ABHD6 in mouse brain homogenates at 20 uM by activity based protein profiling assay; assay type: tissue-based; details: in the assay text read “MB064” for “TAMRA-FP”; outline: as §3
T4 sequence (whole entry): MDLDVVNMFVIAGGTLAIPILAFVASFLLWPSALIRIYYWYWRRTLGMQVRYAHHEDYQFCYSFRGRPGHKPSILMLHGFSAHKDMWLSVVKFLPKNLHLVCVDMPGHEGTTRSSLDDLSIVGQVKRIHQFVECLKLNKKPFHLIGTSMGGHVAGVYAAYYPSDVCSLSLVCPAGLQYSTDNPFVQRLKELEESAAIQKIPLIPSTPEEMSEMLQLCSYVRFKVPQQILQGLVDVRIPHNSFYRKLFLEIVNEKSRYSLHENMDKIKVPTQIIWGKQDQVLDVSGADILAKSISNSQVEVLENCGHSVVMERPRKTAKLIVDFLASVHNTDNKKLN

[6] = target: T5, Monoacylglycerol lipase ABHD6 (Homo sapiens) (UniProt Q9BV23); assay: (§4) Inhibition of human ABHD6 expressed in HEK293T cell membranes assessed as reduction in glycerol production using 2-arachidonoyl glycerol substrate; assay type: cell-based; details: HEK-293T
T5 sequence (whole entry): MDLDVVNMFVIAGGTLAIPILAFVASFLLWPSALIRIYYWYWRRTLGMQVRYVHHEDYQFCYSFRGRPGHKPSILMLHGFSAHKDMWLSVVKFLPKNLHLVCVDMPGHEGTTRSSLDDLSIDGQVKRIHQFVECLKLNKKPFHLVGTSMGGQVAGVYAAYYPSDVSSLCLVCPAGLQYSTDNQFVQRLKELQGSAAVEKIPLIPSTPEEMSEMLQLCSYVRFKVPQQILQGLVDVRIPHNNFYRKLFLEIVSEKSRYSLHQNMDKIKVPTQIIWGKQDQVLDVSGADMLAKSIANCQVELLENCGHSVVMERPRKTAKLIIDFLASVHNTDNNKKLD
Outline: (§5)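 Human ABHD6 membranes from transiently transfected HEK293T (0.04 µg/µL final) in HEMNB buffer, pH 7.4, preincubated 30 min with inhibitor. 2-AG (25 µM) added with glycerol kinase/GPO/HRP (0.2 U/mL), 0.125 mM ATP and 10 µM Amplifu Red. Resorufin fluorescence read every 5 min for 75 min at 21°C; slopes over 10–35 min, normalized; N = 2, n = 2.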

[7] = target: T6, Monoacylglycerol lipase ABHD6 (Homo sapiens, UniProt Q9BV23); assay: as §4; assay type: cell-based, HEK-293T; outline: as §5
T6 sequence (Q9BV23 whole entry): T5 sequence (whole entry)

[8] = target: T2, Diacylglycerol lipase-alpha (Mus musculus); assay: Inhibition of MB064 labeling of DAGLalpha in mouse brain homogenates by activity based protein profiling assay
[9] = target: T1, Diacylglycerol lipase-alpha; assay: Inhibition of human DAGLalpha expressed in HEK293T cell membranes assessed as reduction in hydrolysis of inhibition of [14C]-sn-1-oleoyl-2-arachidonoyl-glycerol; assay type: cell-based, HEK-293T

SMILES: CC1(C)CCc2cc(S(=O)(=O)N(Cc3cccc(Oc4ccccc4)c3)Cc3nnn[nH]3)ccc2O1
IC50 [1]: > 10000 nM

SMILES: CC1(C)CCc2cc(S(=O)(=O)N(CC(=O)NCCOCCN)Cc3ccc(Oc4ccccc4)cc3)ccc2O1
IC50 [1]: > 10000 nM

SMILES: CC1(C)CCc2cc(S(=O)(=O)N(CCN)Cc3ccc(Oc4ccccc4)cc3)ccc2O1
IC50 [1]: 512 nM

SMILES: CC1(C)CCc2cc(S(=O)(=O)N(CC(N)=O)Cc3cccc(Oc4ccccc4)c3)ccc2O1
IC50 [1]: > 10000 nM

SMILES: O=C(O)CN(Cc1ccc(Oc2ccccc2)cc1)S(=O)(=O)c1c(Cl)cccc1Cl
IC50 [1]: 695 nM

SMILES: CC1(C)CCc2cc(S(=O)(=O)N(CC#N)Cc3cccc(Oc4ccccc4)c3)ccc2O1
IC50 [1]: > 10000 nM

SMILES: O=C(O)CN(Cc1ccc(Oc2ccccc2)cc1)C(=O)c1ccc(Cl)cc1
IC50 [1]: > 10000 nM

SMILES: O=C(O)CN(Cc1ccc(Oc2ccccc2)cc1)C(=O)c1c(Cl)cccc1Cl
IC50 [1]: > 10000 nM

SMILES: CC1(C)CCc2cc(S(=O)(=O)N(CCOC(=O)N3CCCCC3)Cc3cccc(Oc4ccccc4)c3)ccc2O1
IC50 [1]: > 10000 nM

SMILES: CC1(C)CCc2cc(S(=O)(=O)N(CC(=O)O)Cc3ccc(Oc4ccccc4)cc3)ccc2O1
IC50 [1]: 18 nM
Ki [9]: 700 nM
inhibition [2]: Dose-dependent effect
IC50 [3]: 124 nM
inhibition [4]: inactive
inhibition [5]: Active
inhibition [6]: Dose-dependent effect
Ki [7]: 800 nM
inhibition [8]: Dose-dependent effect

SMILES: CC1(C)CCc2cc(S(=O)(=O)N(CCO)Cc3cccc(Oc4ccccc4)c3)ccc2O1
IC50 [1]: > 10000 nM

SMILES: O=C(O)CN(Cc1ccc(Oc2ccc(C(F)(F)F)cn2)cc1)C(=O)c1ccc(Cl)cc1
IC50 [1]: > 10000 nM

SMILES: O=C(O)CN(Cc1cccc(Oc2ccccc2)c1)S(=O)(=O)c1c(Cl)cccc1Cl
IC50 [1]: 1600 nM

SMILES: COC(=O)CN(Cc1ccc(Oc2ccccc2)cc1)S(=O)(=O)c1ccc2c(c1)CCC(C)(C)O2
IC50 [1]: > 10000 nM

The next lines start with results.

IC50 [1]: 91 nM
SMILES: O=C(O)CN(Cc1cccc(Oc2ccccc2)c1)S(=O)(=O)c1ccc(Cl)cc1

IC50 [1]: 302 nM
SMILES: O=C(O)CN(Cc1ccc(Oc2ccc(C(F)(F)F)cn2)cc1)S(=O)(=O)c1ccc(Cl)cc1

IC50 [1]: 65 nM
inhibition [2]: Dose-dependent effect
IC50 [3]: 743 nM
inhibition [5]: Active
inhibition [6]: Dose-dependent effect
Ki [7]: 2700 nM
inhibition [8]: Dose-dependent effect
SMILES: CC1(C)CCc2cc(S(=O)(=O)N(CC(=O)O)Cc3ccc(Oc4ccc(C(F)(F)F)cn4)cc3)ccc2O1
inhibition [4]: inactive

IC50 [1]: 56 nM
inhibition [2]: Dose-dependent effect
IC50 [3]: 355 nM
inhibition [5]: Active
inhibition [6]: Dose-dependent effect
Ki [7]: 18300 nM
inhibition [8]: Dose-dependent effect
SMILES: CC1(C)CCc2cc(S(=O)(=O)N(CC(=O)O)Cc3cccc(Oc4ccccc4)c3)ccc2O1
inhibition [4]: inactive

IC50 [1]: 143 nM
SMILES: CC1(C)CCc2cc(S(=O)(=O)N(CC(=O)O)Cc3cccc(Oc4ccc(C(F)(F)F)cn4)c3)ccc2O1

IC50 [1]: 66 nM
SMILES: O=C(O)CN(Cc1ccc(Oc2ccccc2)cc1)S(=O)(=O)c1ccc(Cl)cc1

IC50 [1]: 185 nM
SMILES: CC1(C)CCc2cc(S(=O)(=O)N(CC(=O)O)Cc3ccccc3Oc3ccccc3)ccc2O1
